Activity calls are given as the source filed them. The rule behind the calls is not given here.

6 compounds from ChEMBL document CHEMBL3272356, “Adriamycin analogs. Periodate oxidation of adriamycin” (J Med Chem, 1976) can be followed below.

Data set [1] has as its system L1210. In words: Inhibition of DNA synthesis in mouse L1210 cells preincubated for 3 hrs followed by [3H]-thymidine addition measured after 1 hr by scintillation spectrometric analysis. The class given is functional. Conditions: read-out: ED50 (the source's name). The procedure, abridged:
(§1)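 L1210 suspension at 2 × 10^6/ml in 1640 medium with 10% fetal calf serum and 20 mM HEPES, pH 7.2. Drug tested at 100 to 0.100 µM in half-log steps, 3 h at 37° with shaking. Pulse 1 h with 0.5 µCi/ml [3H]thymidine (DNA) or [3H]uridine (RNA). TCA-precipitable counts expressed as % of control; ED50 read from the points bracketing 50%, with the bracketing assays repeated.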

Data set [2] deals with P388. In words: Antitumor activity against mouse P388 cells allografted in mouse assessed as increase in survival time at 50 mg/kg, ip qd administered for 9 days relative to control. Conditions: route intraperitoneal. Type of data set: functional.
Data set [3] concerns P388. The data set can be described thus: Antitumor activity against mouse P388 cells allografted in mouse assessed as increase in survival time at 3.12 mg/kg, ip qd administered for 9 days relative to control. The class given is functional. Conditions: route intraperitoneal.
Data set [4] has as its system P388. In words: Antitumor activity against mouse P388 cells allografted in mouse assessed as increase in survival time at 12.5 mg/kg, ip qd administered for 9 days relative to control. Type of data set: functional. Conditions: route intraperitoneal.
For data set [5], the system named is Calf thymus DNA. In words: Binding affinity to calf thymus DNA assessed as decrease in absorptivity of visible maxima of compound at 1:1 to 16:1 compound to DNA ratio by UV-visible spectra analysis. The class given is nucleic-acid assay. Conditions: Bos taurus. An outline of the steps: (§2)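 Calf thymus DNA stock sonicated on ice to limit precipitation of the complex. DNA concentration was taken from the supplier's phosphorus content. UV-visible spectra were recorded.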

Data set [6] concerns Mus musculus. The data set can be described thus: Acute toxicity in mouse allografted with mouse P388 cells assessed as survival less than 5 days at 1.56 to 50 mg/kg, ip qd. On the set-up: dose 1.56-50 mg/kg, route intraperitoneal. The conditions noted are these: in vivo, 120 h. The class given is organism-based. The procedure, abridged: (§3)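 BDF or CDF mice were implanted ip with 10^6 P-388 lymphocytic leukemia cells on day 0 and dosed ip on days 1-9. Acute toxic drug deaths were scored as survival of less than 5 days after the start of treatment. Testing was done by the NCI Drug Research and Development Program.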

The subject of data set [7] is Calf thymus DNA. The data set can be described thus: Binding affinity to calf thymus DNA assessed as bathochromatic shift at 1:1 to 16:1 compound to DNA ratio by UV-visible spectra analysis. Type of data set: nucleic-acid assay. Conditions: Bos taurus. An outline of the steps: as §2
The test system of data set [8] is L1210. In words: Inhibition of RNA synthesis in mouse L1210 cells preincubated for 3 hrs followed by [3H]-uridine addition measured after 1 hr by scintillation spectrometric analysis. The class given is functional. The conditions noted are these: read-out: ED50 (the source's name). The procedure, abridged:
as §1

Data set [9] deals with Calf thymus DNA. In words: Binding affinity to calf thymus DNA assessed as increase in melting temperature at 1.54 x 10^-5 M by UV spectrophotometric analysis. The class given is nucleic-acid assay. Conditions: Bos taurus.
Data set [10] has as its system P388. The data set can be described thus: Antitumor activity against mouse P388 cells allografted in mouse assessed as increase in survival time at 25 mg/kg, ip qd administered for 9 days relative to control. Type of data set: functional. Conditions: route intraperitoneal.
In data set [11] the test system is P388. In words: Antitumor activity against mouse P388 cells allografted in mouse assessed as increase in survival time at 6.25 mg/kg, ip qd administered for 9 days relative to control. Type of data set: functional. Conditions: route intraperitoneal.
The subject of data set [12] is P388. In words: Antitumor activity against mouse P388 cells allografted in mouse assessed as increase in survival time at 1.56 mg/kg, ip qd administered for 9 days relative to control. The class given is functional. The conditions noted are these: route intraperitoneal.
The test system of data set [13] is L1210. In words: Inhibition of DNA synthesis in mouse L1210 cells at < 100 uM preincubated for 3 hrs followed by [3H]-thymidine addition measured after 1 hr by scintillation spectrometric analysis. Type of data set: functional, cell-based. The procedure, abridged:
as §1

The subject of data set [14] is L1210. In words: Inhibition of RNA synthesis in mouse L1210 cells at < 100 uM preincubated for 3 hrs followed by [3H]-uridine addition measured after 1 hr by scintillation spectrometric analysis. The class given is functional, cell-based. The procedure, abridged:
as §1

The subject of data set [15] is P388. The data set can be described thus: Antitumor activity against mouse P388 cells allografted in mouse assessed as increase in survival time at 0.12 mg/kg, ip qd administered for 9 days relative to control. The class given is functional. The conditions noted are these: route intraperitoneal.
For data set [16], the system named is P388. In words: Antitumor activity against mouse P388 cells allografted in mouse assessed as increase in survival time at 1 mg/kg, ip qd administered for 9 days relative to control. Conditions: route intraperitoneal. The class given is functional.
Data set [17] deals with Mus musculus. In words: Acute toxicity in mouse allografted with mouse P388 cells assessed as survival less than 5 days at 0.06 to 4 mg/kg, ip qd. Type of data set: organism-based. Set-up: dose 0.06-4 mg/kg, route intraperitoneal. Conditions: in vivo, 120 h. An outline of the steps:
as §3

Data set [18] concerns P388. In words: Antitumor activity against mouse P388 cells allografted in mouse assessed as change in survival time at 4 mg/kg, ip qd administered for 9 days relative to control. Type of data set: functional. The conditions noted are these: route intraperitoneal.
Data set [19] concerns P388. In words: Antitumor activity against mouse P388 cells allografted in mouse assessed as increase in survival time at 0.5 mg/kg, ip qd administered for 9 days relative to control. Type of data set: functional. Conditions: route intraperitoneal.
The test system of data set [20] is Calf thymus DNA. The data set can be described thus: Binding affinity to calf thymus DNA assessed as increase in melting temperature at 2.1 x 10^-5 M by UV spectrophotometric analysis. The conditions noted are these: Bos taurus. Type of data set: nucleic-acid assay.
For data set [21], the system named is P388. In words: Antitumor activity against mouse P388 cells allografted in mouse assessed as increase in survival time at 0.25 mg/kg, ip qd administered for 9 days relative to control. Type of data set: functional. The conditions noted are these: route intraperitoneal.
Data set [22] deals with P388. In words: Antitumor activity against mouse P388 cells allografted in mouse assessed as increase in survival time at 0.06 mg/kg, ip qd administered for 9 days relative to control. The class given is functional. Conditions: route intraperitoneal.
Data set [23] deals with Calf thymus DNA. The data set can be described thus: Binding affinity to calf thymus DNA assessed as increase in melting temperature at 1.63 x 10^-5 M by UV spectrophotometric analysis. The class given is nucleic-acid assay. Conditions: Bos taurus.
In data set [24] the test system is P388. In words: Antitumor activity against mouse P388 cells allografted in mouse assessed as increase in survival time at 75 mg/kg, ip qd administered for 9 days relative to control. Type of data set: functional. Conditions: route intraperitoneal.
Data set [25] concerns Mus musculus. The data set can be described thus: Acute toxicity in mouse allografted with mouse P388 cells assessed as survival less than 5 days at 1.56 to 75 mg/kg, ip qd. Type of data set: organism-based. On the set-up: dose 1.56-75 mg/kg, route intraperitoneal. Conditions: in vivo, 120 h. An outline of the steps: as §3
Data set [26] deals with Calf thymus DNA. The data set can be described thus: Binding affinity to calf thymus DNA assessed as increase in melting temperature at 2 x 10^-5 M by UV spectrophotometric analysis. Type of data set: nucleic-acid assay. Conditions: Bos taurus.
For data set [27], the system named is P388. The data set can be described thus: Antitumor activity against mouse P388 cells allografted in mouse assessed as increase in survival time at 2 mg/kg, ip qd administered for 9 days relative to control. Conditions: route intraperitoneal. The class given is functional.

What is called ΔTm is the change in melting temperature against a reference sample. With `COc1cccc2c1C(=O)c1c(O)c3c(c(O)c1C2=O)C[C@@](O)(C(=O)O)C[C@@H]3O[C@H]1C[C@H](N)[C@H](O)[C@H](C)O1.Cl`, the EC50 is more than 100000 nM with L1210 [1] and 65000 nM in the data set on L1210 [8]. The T/C in the data set with P388 [2] is 151; in the data set on P388 [3], 107; with P388 [4], 151; with P388 [10] it was 163; with P388 [11], 142; in the data set on P388 [12], 100. Further, the result in the data set on Calf thymus DNA [5] and in the data set with Calf thymus DNA [7] was Active. In addition, the Activity entry with Mus musculus [6] was “Non-toxic”. The ΔTm in the data set on Calf thymus DNA [9] worked out at 2.6 °C.

Turning to `COc1cccc2c1C(=O)c1c(O)c3c(c(O)c1C2=O)C[C@@](O)(C(=O)O)C[C@@H]3O`, the inhibition result in the data set on L1210 [13] and in the data set on L1210 [14] was “inactive” in each case.

`COc1cccc2c1C(=O)c1c(O)c3c(c(O)c1C2=O)C[C@@](O)(C(=O)CO)C[C@@H]3O[C@H]1C[C@H](N)[C@H](O)[C@H](C)O1` [DOXORUBICIN]: the EC50 worked out at 800 nM in the data set on L1210 [1] and 900 nM with L1210 [8]. The T/C amounted to 156 in the data set on P388 [15]; 212 in the data set with P388 [16]; 71 in the data set on P388 [18]; 182 with P388 [19]; 162 in the data set with P388 [21]; 139 with P388 [22]. The result with Calf thymus DNA [5] and in the data set with Calf thymus DNA [7] was Active. Also, in the data set with Mus musculus [17], the Activity entry was “Non-toxic”. Besides, the ΔTm in the data set with Calf thymus DNA [20] is 17.8 °C.

Regarding `COC(=O)[C@]1(O)Cc2c(O)c3c(c(O)c2[C@@H](O)C1)C(=O)c1c(OC)cccc1C3=O`, the inhibition entry in the data set on L1210 [13] and in the data set with L1210 [14] was “inactive” throughout.

Turning to `COC(=O)[C@]1(O)Cc2c(O)c3c(c(O)c2[C@@H](O[C@H]2C[C@H](N)[C@H](O)[C@H](C)O2)C1)C(=O)c1c(OC)cccc1C3=O.Cl`, the EC50 is 2000 nM in the data set on L1210 [1] and 900 nM in the data set on L1210 [8]. The ΔTm in the data set with Calf thymus DNA [23] came out at 12.6 °C. In addition, the T/C is 125 in the data set with P388 [2]; 103 in the data set on P388 [3]; 112 in the data set on P388 [4]; 141 with P388 [24]; 115 with P388 [10]; 108 in the data set on P388 [11]. Also, in the data set on P388 [12], the T/C amounted to 107. Also, the outcome in the data set with Calf thymus DNA [5] and in the data set with Calf thymus DNA [7] was Active. The Activity entry with Mus musculus [25] was “Non-toxic”.

For the compound `COc1cccc2c1C(=O)c1c(O)c3c(c(O)c1C2=O)C[C@@](O)(C(C)=O)C[C@@H]3O[C@H]1C[C@H](N)[C@H](O)[C@H](C)O1` [DAUNORUBICIN], the EC50 with L1210 [1] and in the data set with L1210 [8] was 300 nM in each case. The T/C in the data set with P388 [15] is reported as 130; with P388 [16], 157; in the data set with P388 [18] it was 96; with P388 [19], 150; with P388 [27] it was 150; with P388 [21], 142. Also, the T/C with P388 [22] came out at 112. For the same compound, in the data set with Calf thymus DNA [26], the ΔTm came out at 16.8 °C. Moreover, the outcome in the data set on Calf thymus DNA [5] and with Calf thymus DNA [7] was Active. Further, the Activity entry in the data set on Mus musculus [17] was “Non-toxic”.
